NF-kB expr up = activators of NF-kB expression in neurons, primary screen, cell-based, HTS. human neuronal cells, NF-kB reporter expression; stronger effect = higher value. fold change at 12.5 µM. 1.6% of 190,000 active. AID 1239, 2008; in the data active = fold change above about 3.3
APP 5'UTR act = activators of APP 5'UTR luciferase reporter, primary screen, SH-SY5Y cells; SH-SY5Y APP 5'UTR luciferase reporter, luminescence; zero percent = DMSO vehicle wells; activation, % at 2 µM; 1% of 190,000 active; AID 1276, 2008;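 active = activation above a set limit, based on mean plus 3 SD of controls, cut at about 140% in these data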
Pf gametocyte = late stage P. falciparum gametocyte viability inhibitors, primary screen, ATP luminescence, HTS. P. falciparum stage V gametocytes, 24 h. inhibition, % at 10.9 µM. 0.065% of 150,000 active. AID 743093, 2013;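 active = inhibition above the mean plus 3 SD of compounds within the control limits, set per campaign, cut at about 38% in these data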
STAT1 act = STAT1 signaling activators, primary screen, cell-based, HTS, luciferase reporter; NIH 3T3 STAT1-luciferase reporter, IFN-gamma, luminescence; 100% = IFN-gamma alone, no compound; activation (% of control), % at 5.5 µM; 2.6% of 200,000 active; AID 932, 2007;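 active = activation above the screen-wide mean activation plus 3 SD, cut at about 130% in these data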
FLuc inhib CS = firefly luciferase enzyme inhibitors, primary screen, artefact control for luciferase-based inhibitor screens, biochemical, luminescence, ATPLite; 1.5% of 200,000 active; 10 min; AID 1006, 2008; inhibition, % at 10 µM;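 active = inhibition above about 50% when tested at 10 µM, limit read from the data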
Target sequence (P08659 whole entry, looked up): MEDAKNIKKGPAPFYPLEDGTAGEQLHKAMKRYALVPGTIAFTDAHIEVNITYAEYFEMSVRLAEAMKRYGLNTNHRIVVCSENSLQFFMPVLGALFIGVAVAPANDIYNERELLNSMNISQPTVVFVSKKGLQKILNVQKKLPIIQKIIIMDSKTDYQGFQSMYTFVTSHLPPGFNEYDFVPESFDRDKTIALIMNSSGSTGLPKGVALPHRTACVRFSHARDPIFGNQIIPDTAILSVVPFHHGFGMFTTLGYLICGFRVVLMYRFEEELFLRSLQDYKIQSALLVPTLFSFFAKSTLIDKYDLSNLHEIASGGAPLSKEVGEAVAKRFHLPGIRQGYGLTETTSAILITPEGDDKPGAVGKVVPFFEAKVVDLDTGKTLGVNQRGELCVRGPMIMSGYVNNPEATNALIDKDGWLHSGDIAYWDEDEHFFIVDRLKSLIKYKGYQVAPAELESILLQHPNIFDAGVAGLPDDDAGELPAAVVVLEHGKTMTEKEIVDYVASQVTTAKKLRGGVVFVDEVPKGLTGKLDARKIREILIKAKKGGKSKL
FLuc stim CS = FLuc activators, initial screening, artefact control for FLuc-dependent activation tests, biochemical, ATPlite luminescence. 200,000 tested, under 10 active. AID 1027, 2008. Luciferin 4-monooxygenase (Photinus pyralis), P08659. activation factor at 10 µM. ATPlite luciferase biochemical, 10 min; 0 = ATP-free wells, 1 = DMSO control;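 active = luciferase activation factor, scaled between plate controls, of at least 2 with compound at 10 µM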
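Material: Luciferase/luciferin reagent mix; Doses: test compounds dosed from 2 mM stocks in 100% DMSO; Schedule: 10 min incubation after luciferase reagent addition, room temperature; Measured by: luminescence from luciferase reaction; Read-out: luminescence gain marking luciferase activators.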
Of the large screens only hits and unclear results are named; the others gave an inactive call. Most compounds without a hit are left out; they make up all but 3.5% or so of the library.

N/C(=N\OC(=O)c1cccs1)c1cccc([N+](=O)[O-])c1	FLuc inhib CS 86.7
N/C(=N\OC(=O)COc1ccc2ccccc2c1Br)c1cccnc1	none (no result: NF-kB expr up)
CC(C)C(=O)Nc1ccc(NC(=O)c2cc3ccccc3o2)cc1	none
Cc1nnc(NC2=NCCC2)o1	none
CCOC(=O)CN1C(=O)N[C@@H](CCc2ccccc2)[C@H](C(C)=O)[C@H]1C	none (no result: NF-kB expr up, APP 5'UTR act, STAT1 act, FLuc inhib CS, FLuc stim CS)
Cc1ccc2ccc(C3C(=O)c4ccccc4C3=O)nc2c1	APP 5'UTR act 144.8, STAT1 act 141.6 (no result: NF-kB expr up, FLuc inhib CS, FLuc stim CS)
Cc1ccc(/C=C/C(=O)C2C(=O)c3ccccc3C2=O)cc1	FLuc inhib CS 97.3
O=C(Nc1ccccc1)c1ccccc1C(=O)N1CCCCC1	none
CC(C)(C)c1ccc(NC(=O)Nc2ccc(OCC(=O)N3CCOCC3)cc2)cc1	NF-kB expr up 5.3, STAT1 act 134, FLuc inhib CS 92
Cc1cc(N)n2nc(-c3ccccc3)cc2n1	NF-kB expr up 5.4, STAT1 act 146, FLuc inhib CS 91
Clc1ccc(Cn2nnc(-c3ccccc3)n2)cc1	none
CCOC(=O)c1sc(=S)n(CC)c1NC(=O)c1ccccc1C	none (no result: NF-kB expr up, APP 5'UTR act, STAT1 act, FLuc inhib CS, FLuc stim CS)
Cc1cc(/C=c2\sc3nc4ccccc4n3c2=O)c(C)n1-c1ccc(C(=O)O)cc1	none
CC(C)(C)C(=O)Nc1ccc(-c2nc3ccccc3c(=O)o2)cc1	FLuc inhib CS 96
Cc1ccc(C(=O)O/N=C/c2ccc3c(c2)OCO3)cc1	FLuc inhib CS 58.8
COc1cccc(C(=O)NCCSc2ccc(F)cc2)c1	NF-kB expr up 4.76, STAT1 act 138.5
C/C(=N\NC(=O)CSc1nc2ccccc2s1)c1ccco1	none
O=C(/C=C/c1ccccc1O)c1ccco1	none (no result: NF-kB expr up, APP 5'UTR act, STAT1 act, FLuc inhib CS, FLuc stim CS)
CCOc1ccccc1N1CCN(C(=O)c2ccncc2)CC1	none (no result: Pf gametocyte)
CCCn1nnnc1NCc1ccc(C(C)C)cc1	none (no result: NF-kB expr up, APP 5'UTR act, STAT1 act, FLuc inhib CS, FLuc stim CS)
CCCCc1nnc2c(N(C)S(=O)(=O)c3ccccc3)nc3ccccc3n12	none (no result: NF-kB expr up, APP 5'UTR act, STAT1 act, FLuc inhib CS, FLuc stim CS)
COc1cc(C(C(=O)NC2CCCCC2)N(CCN2CCOCC2)C(=O)C2COc3ccccc3O2)cc(OC)c1OC (stereo unspecified)	none
O=C1CC(c2ccccc2)=Nc2ccccc2N1	none
Cc1cc(C)c(NC(=O)/C=C\C(=O)O)c(Cl)c1	none
COc1cc(/C=N/Nc2ccccc2[N+](=O)[O-])ccc1OC(=O)c1ccccc1F	APP 5'UTR act 193 (no result: Pf gametocyte)
Cc1ccc2nc(-c3ccc(NC(=S)NC4CC(C)(C)NC(C)(C)C4)cc3)sc2c1	APP 5'UTR act 168, STAT1 act 135
COc1ccc(C(=O)/C=C/c2ccc(O)cc2)c(O)c1CC=C(C)C	NF-kB expr up 5
COCC(=O)n1nc(-c2ccccc2)nc1NCc1ccc(F)cc1	none
CCOC(=O)c1cnc(-n2nc(C)cc2C)nc1N(C)C	FLuc inhib CS 79.5
CCOC(=O)c1cc2c(ccc3ccccc32)oc1=O	Pf gametocyte 48
Cc1cc(/C=C2/C(=O)NN(c3ccccc3)C2=O)c(C)n1-c1cccc(O)c1	APP 5'UTR act 181, FLuc inhib CS 94
CC(Nc1cc(=O)n(C)c(=O)[nH]1)c1ccccc1 (stereo unspecified)	none
CC(C)(C)c1ccc(S(=O)(=O)CCc2ccccn2)cc1	STAT1 act 128.9 (no result: Pf gametocyte)
CS(=O)c1ccccc1-c1nc(-c2cccc(Cl)c2)no1 (stereo unspecified)	none
CCOC(=O)c1c[nH]c2c(C(F)(F)F)cccc2c1=O	none
Cc1cc2nc(C3CCN(CC4COc5ccccc5O4)CC3)[nH]c2cc1C (stereo unspecified)	none (no result: Pf gametocyte)
O=C(N/N=C/c1cccs1)c1ccc(-n2cccc2)cc1	none
O=C(Nc1cccn2ncnc12)c1ccc(Cl)cc1	none
Nc1ccc(-c2nc3cc(N)ccc3o2)cc1	none (no result: NF-kB expr up, APP 5'UTR act, STAT1 act, FLuc inhib CS, FLuc stim CS)
CS(=O)(=O)Nc1ccc(C2=NN(S(C)(=O)=O)C(c3ccc4c(c3)OCO4)C2)cc1 (stereo unspecified)	STAT1 act 143 (no result: Pf gametocyte)
N/C(=N\OC(=O)c1ccc(Cl)cc1Cl)c1ccc(Cl)cc1	FLuc inhib CS 53.6 (no result: Pf gametocyte)
O=C(NN1CCOCC1)c1ccc(Cl)s1	none
CCCNC(=O)c1onc(CSc2ccc(Cl)cc2)c1C(=O)NC(C)C	none (no result: NF-kB expr up, APP 5'UTR act, STAT1 act, FLuc inhib CS, FLuc stim CS)
CCN(CC)c1ccc(C(=S)NC2CCCCC2)cc1	none
CC(=O)N1CCN(c2ccc(NC(=O)c3ccc(C)cc3)cc2)CC1	none (no result: Pf gametocyte)
CN(C)Cc1c(O)ccc2cc(-c3nc4ccccc4n3C)c(=O)oc12	none (no result: NF-kB expr up, APP 5'UTR act, STAT1 act, FLuc inhib CS, FLuc stim CS)
Cc1ccccc1N1Cc2ccccc2C1	none
CC(=O)c1c(C)[nH]c(C(=O)OCCOc2ccccc2)c1C	APP 5'UTR act 212.0
C#CCOCCOCCOCCNc1nc(N2CCN(C(=O)[C@H](C(C)C)n3cc(CCO)nn3)CC2)nc(N2CCN(C(=O)[C@H]([C@@H](C)CC)n3cc(CCC(=O)O)nn3)CC2)n1	none (no result: NF-kB expr up, APP 5'UTR act, STAT1 act, FLuc inhib CS, FLuc stim CS)
COc1ccc(C(=O)Nc2ccc(Cl)c(Cl)c2)c(OC)n1	NF-kB expr up 4.63, STAT1 act 130.9 (no result: Pf gametocyte)
NNC(=O)/C(=C\c1ccc(Br)cc1)NC(=O)c1cccs1	none
O=C(CSc1ncn(-c2ccccc2)n1)Nc1ccc(Br)cn1	none
O=C(O)CSC(=S)N1CCCC1	none (no result: NF-kB expr up, APP 5'UTR act, STAT1 act, FLuc inhib CS, FLuc stim CS)
CCC(Oc1ccccc1)C(=O)Nc1ccc(-c2nnc(-c3ccco3)o2)cc1 (stereo unspecified)	STAT1 act 133
COc1ccc(Nc2cc(C)c3ccccc3n2)cc1	STAT1 act 132 (no result: Pf gametocyte)
COc1ccc(/C=N/NC(N)=S)cc1OC(=O)c1cccc2ccccc12	STAT1 act 130 (no result: Pf gametocyte)
COc1ccc(N(CC(=O)NCCSc2ccccn2)S(C)(=O)=O)cc1	none
Cc1cc(/C=N/NC(=O)c2cccs2)c(C)n1-c1cnccn1	STAT1 act 146.6, FLuc inhib CS 54.9
C/C(=C\c1ccccc1)CN1CCN(C(C)C)C(CCO)C1 (stereo unspecified)	none (no result: NF-kB expr up, APP 5'UTR act, STAT1 act, FLuc inhib CS, FLuc stim CS)
COc1ccccc1NC(=O)c1ccccc1NC(=O)c1cc(Cl)ccc1NC(=O)c1ccco1	Pf gametocyte 39
